Experimental data collected from several papers.
Each line is one published result; the experiments were not run side by side.
Target: Homeodomain-interacting protein kinase 3 (HIPK3, Homo sapiens, UniProt Q9H422)

`O=C(N[C@H]1CCCCC/C=C\C2C[C@@]2(C(=O)O)NC(=O)[C@@H]2C[C@@H](Oc3ccncc3)CN2C1=O)OC1CCCC1` (stereo partly shown) has a remaining binding of 100% (binding, competition with immobilised ligand; 1 µM).
With `O=C(NCCCN1CCOCC1)c1ccc(Nc2nccc(-c3cc4ccccc4s3)n2)cc1` the remaining binding was 39% (binding, competition with immobilised ligand; 1 µM).
The remaining binding of `CC(=O)N1CCC(c2ccc(C(=O)NC3=NCCN3)cc2C(F)(F)F)CC1` is reported as 72% (cell-free assay, competition with immobilised ligand; 1 µM).
For `COc1ncc2cc3ccccc3nc2c1C#N`, the remaining binding was 100% (cell-free assay, competition with immobilised ligand; 5 µM).
`CN(CCCC(F)(F)F)c1nccc(-c2cnn3ncccc23)n1` has a remaining binding of 88% (binding; 1 µM).
`FC(F)(F)Oc1cccc(-c2cnc3ccc(-c4ccncc4)nn23)c1` has a remaining binding of 0.7% (cell-free assay, competition with immobilised ligand; 5 µM).
For `c1cnn2ncc(-c3ccnc(N4CCC45COC5)n3)c2c1`, the remaining binding was 50% (binding; 1 µM).
The remaining binding of `O=C(O)c1cc(-c2ccc(C3CCNCC3)cc2)c2ccc(-c3ccc(C(F)(F)F)cc3)cc2c1` is reported as 100% (cell-free assay, competition with immobilised ligand; 1 µM).
`COc1ccnn2ncc(-c3ccnc(N(C)C)n3)c12` has a remaining binding of 80% (binding; 1 µM).
For `O=C(NCC1CCOCC1)c1n[nH]cc1NC(=O)c1c(F)cccc1F`, the remaining binding was 63% (binding, competition with immobilised ligand; 1 µM).
`CNC(=O)[C@@H]1CC[C@@H](n2c(-c3ccc4cnccc4c3)nc3ccc(C(=O)NCc4cccc(C(N)=O)c4)cc32)C1` has a remaining binding of 100% (binding, competition with immobilised ligand; 1 µM).
`CN(C)C(=O)Cn1cc(-c2nc(C3(c4ccc(-c5cnc(N)nc5)cc4)CC3)no2)cn1` gave a remaining binding of 71% (cell-free assay, competition with immobilised ligand; 1 µM).
`CN(C)c1ncc(F)c(-c2cnn3ncccc23)n1` has a remaining binding of 65% (binding; 1 µM).
The remaining binding of `CCS(=O)(=O)c1cc2cc(C[C@@](O)(CC(C)(C)c3ccc(F)cc3C(N)=O)C(F)(F)F)[nH]c2cn1` is reported as 65% (cell-free assay, competition with immobilised ligand; 1 µM).
`CC1CCCN1c1nccc(-c2cnn3ncccc23)n1` (stereo not shown) has a remaining binding of 100% (binding; 1 µM).
With `O=C(c1ccc(Nc2ncc(Cl)c(-c3cc4ccccc4s3)n2)cc1)N1CCC(N2CCCC2)CC1` the remaining binding was 1.8% (binding, competition with immobilised ligand; 1 µM).
The remaining binding of `c1cncc(-c2cccc(Nc3nccc(NC4CCCCC4)n3)c2)c1` is reported as 57% (binding, competition with immobilised ligand; 10 µM).
The remaining binding of `O=C(c1ccc(Nc2nccc(-c3cc4ccccc4s3)n2)cc1)N1CCC(N2CCCC2)CC1` is reported as 19% (binding, competition with immobilised ligand; 1 µM).
`N[C@@H]1CCN(c2nccc(-c3cnn4ncccc34)n2)C1` has a remaining binding of 83% (binding; 1 µM).
`Cc1cc(NC(=O)c2cccc(S(F)(F)(F)(F)F)c2)cc(-n2ccn3nc(-c4cccnc4)cc23)c1` gave a remaining binding of 88.8% (cell-free assay, competition with immobilised ligand; 1 µM).
`C[C@H]1CCN(c2nccc(-c3cnn4ncccc34)n2)C1` gave a remaining binding of 61% (binding; 1 µM).
`CS(=O)(=O)c1cc(C2(NC(=O)c3cncc4c3cnn4-c3ccc(F)cc3)CC2)ccn1` gave a remaining binding of 85% (cell-free assay, competition with immobilised ligand; 1 µM).
